For data set [1], the system named is wild-type (AF) A. ferrooxidans cells. It counts as cell-based. The following applies: for binding capacity: 1 mM mixed metal solution, pH 1.8.
Data set [2] has as its system AFMP (engineered A. ferrooxidans expressing mutant ModA/WtpA). The data set is described as follows: Metal binding by cells in synthetic metal solutions. It counts as cell-based. To be noted: for binding capacity to other oxyanion metals: Figure S6.
For data set [3], the system named is wild-type ModA/WtpA protein (AFE_1498). The data set can be described thus: Metal binding in vitro by purified protein. On the set-up: species or system A. ferrooxidans. The following applies: pH 1.8, 1:1 molar ratio. The essentials:
(§1)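 Purified polyHis-tagged protein (Ni-NTA resin, then size exclusion chromatography; about 35 kDa on SDS-PAGE). It was incubated 1 h at pH 1.8 with a solution of one oxyanion: molybdate, tungstate, chromate or perrhenate. Binding efficiency was taken after the incubation. Error bars are one standard deviation, and p < 0.05 versus wild-type protein for the same metal.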

The test system of data set [4] is AFWP (engineered A. ferrooxidans overexpressing wild-type ModA/WtpA). The data set is described as follows: Metal binding by cells in synthetic metal solutions. In kind it is cell-based. The following applies: for binding capacity / fold higher binding capacity compared to wild-type cells: pH 1.8; for binding capacity to other oxyanion metals: Figure S6.
Data set [5] concerns mutant (G9C/A166C) ModA/WtpA protein. The data set can be described thus: Metal binding in vitro by purified protein. On the set-up: species or system A. ferrooxidans. To be noted: pH 1.8, 1:1 molar ratio. The essentials:
as §1

The test system of data set [6] is AFMP cells. The data set is described as follows: Metal recovery from porphyry molybdenite processing concentrate. It counts as cell-based, A. ferrooxidans. To be noted: for efficiency of recovery: diluted acidic wastewater from molybdenite processing; for binding during reactions with process concentrate: data not shown. An outline of the steps: (§2)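 Wild-type *A. ferrooxidans* and strains engineered to (over)express wild-type (AFWP) or mutant (AFMP) ModA/WtpA oxyanion-binding protein (AFE_1498) were each reacted with diluted acidic wastewater from the washing and extraction steps of porphyry molybdenite processing. The wastewater held molybdenum and rhenium as major components, at pH 1.6. Mo and Re recovery efficiency after binding was compared with wild-type cells.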

The subject of data set [7] is wild-type (AF) A. ferrooxidans cells. The description is as above. In kind it is cell-based. To be noted: for efficiency of recovery: diluted acidic wastewater from molybdenite processing, pH 1.6; for binding during reactions with process concentrate: data not shown. The essentials: as §2
In data set [8] the target is wild-type ModA/WtpA protein. The data set can be described thus: Quenching of intrinsic tryptophan fluorescence, Langmuir isotherm fit. In kind it is binding, A. ferrooxidans. The following applies: read-out: dissociation constant, pH 1.8. The essentials: (§3)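 Purified polyHis-tagged protein (Ni-NTA resin, then size exclusion chromatography) at a fixed amount, titrated at pH 1.8 with varying initial concentrations of molybdate, tungstate, chromate or perrhenate. Significance was p < 0.05 versus wild-type protein for the same metal.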

The subject of data set [9] is mutant ModA/WtpA protein. Described as above. It counts as binding, A. ferrooxidans. To be noted: pH 1.8; for Kd: read-out: dissociation constant, mutant protein. An outline of the steps:
as §3

In data set [10] the test system is AFWP cells. The data set is described as follows: Metal recovery from porphyry molybdenite processing concentrate. It counts as cell-based, A. ferrooxidans. The following applies: pH 1.6; for efficiency of recovery: diluted acidic wastewater from molybdenite processing. The essentials:
as §2

For data set [11] the following is noted: cited from earlier work.
The mark [12] stands for this setting: 1 mM mixed metal solution, pH 1.8.
Where [13] appears, read: diluted process concentrate, pH 1.6.
[14] abbreviates: 1 mM pure metal solution, pH 1.8.

Like-named read-outs stand apart in the source and are kept apart here. Marks after values point to notes of the source that are not given here.

On to `[Fe+2]` [iron], for which the binding capacity in [1] (wild-type AF), in data set [2] (setting [12]) and in [4] (1 mM mixed metal solution) was 0.04 fg/cell each time. In addition, the “binding efficiency (bound)” value in [3] was found to be 1.7 ± 0.3%; in data set [5] it was 1.3 ± 0.5%.
As for `[O]=[Re](=[O])(=[O])[O-]` [perrhenate], the efficiency of recovery in data set [6] (pH 1.6) was 5.7 ± 0.1%*^,**; in data set [7], 1.7 ± 0.1%; in [10], 1.9 ± 0.2%*^,**. Moreover, the “fold more recovered than wild-type and AFWP cells” value in [6] (setting [13]) is recorded as 3 fold. The results for the Kd in data set [8] and in data set [9] were 1000 ± 100 nM and 160 ± 30 nM, respectively. In addition, in data set [2] (setting [12]), the “fold higher binding capacity than wild-type AF and AFWP cells” value came out at 2.7 fold. In [2] (setting [14]), this compound had a binding capacity of 1.3 fg/cell. Further, the “fold higher binding capacity compared to AFWP cells” value in data set [2] (setting [14]) was determined as 2 fold. Moreover, the “fold higher binding capacity compared to wild-type cells” value in data set [2] (setting [14]) was found to be 5 fold. Besides, the “binding efficiency (bound)” value in [3] is reported as 1.4%; in data set [5], 93%. Further, in data set [9], the “fold lower Kd (higher affinity) of mutant protein than wild-type protein” value is listed as 6 fold. For the same compound, in [11] (ref [47]), the pKa is listed as −1.25.
On to `[Se]` [selenium], for which the “binding during reactions with process concentrate” value in data set [6] and in data set [7] was “nonspecific binding” throughout.
As to phosphate, the “binding capacity to other oxyanion metals” value in data set [1] (wild-type AF, Figure S6) was “did not show significant binding capacity”; in data set [2], “did not show significant binding capacity”; in data set [4], “did not show significant binding capacity”.
Consider `[O]=[Cr](=[O])([O-])[O-]` [chromate], for which the binding capacity stood at 0.03 fg/cell in data set [1] (wild-type AF); 0.07 fg/cell in [2] (setting [12]); 0.6 fg/cell in data set [2] (setting [14]); 0.06 fg/cell in data set [4] (1 mM mixed metal solution); 0.6 fg/cell in data set [4] (1 mM pure metal solution). Moreover, the Kd was determined as 500 ± 110 nM in data set [8] and 480 ± 70 nM in [9]. In addition, the “fold higher binding capacity compared to wild-type cells” value in [2] (setting [14]) and in data set [4] (1 mM pure metal solution) was 1.3 fold throughout. The “binding efficiency (bound)” value in data set [3] and in [5] was “nearly all” in each case. In addition, the pKa in data set [11] (ref [4],[47]) is reported as 6.5.
As to `O=[As][O-].[Na+]` [arsenite], the “binding capacity to other oxyanion metals” value in data set [1], in [2] and in [4] was “did not show significant binding capacity” in each case.
Take `[O]=[W](=[O])([O-])[O-]` [tungstate]: the Kd in data set [8] amounted to 490 ± 110 nM; in data set [9], 360 ± 60 nM. Also, the binding capacity in data set [2] (setting [12]) is 0.04 fg/cell; in data set [2] (setting [14]), 0.24 fg/cell; in [4] (1 mM mixed metal solution), 0.02 fg/cell; in data set [4] (1 mM pure metal solution) it was 0.23 fg/cell. Also, the “fold higher binding capacity compared to wild-type cells” value in data set [2] (setting [14]) and in data set [4] (1 mM pure metal solution) was 2 fold each time. Further, the “binding efficiency (bound)” value in data set [3] and in [5] was “nearly all” in each case. Moreover, the pKa in data set [11] (ref [4],[47]) is 6.7.
Regarding `[O]=[Mo](=[O])([O-])[O-]` [molybdate], the efficiency of recovery in [6] (pH 1.6) was found to be 12 ± 1%; in data set [7] it was 6.0 ± 0.1%; in data set [10], 12 ± 1%. Moreover, the “fold more recovered compared to wild-type AF cells” value in data set [6] (setting [13]) and in [10] (diluted process concentrate) was 2 fold throughout. In addition, the binding capacity in data set [1] (wild-type AF) is 3.6 fg/cell; in [2] (setting [12]) it was 8.4 fg/cell; in data set [2] (setting [14]) it was 18 fg/cell; in [4] (1 mM mixed metal solution) it was 5.9 fg/cell; in [4] (1 mM pure metal solution), 18 fg/cell. Also, the Kd in [8] came out at 320 ± 30 nM; in [9], 150 ± 10 nM. Further, the “fold higher binding capacity compared to wild-type cells” value in data set [2] (setting [14]) and in data set [4] (1 mM pure metal solution) was 1.4 fold each time. The “binding efficiency (bound)” value in data set [3] and in data set [5] was “nearly all” each time. In addition, the “fold lower Kd (higher affinity) of mutant protein than wild-type protein” value in data set [9] is reported as 2 fold. The pKa in [11] (ref [4],[47]) is 3.8.
`[As]` [arsenic]: the “binding during reactions with process concentrate” value in data set [6] and in data set [7] was “nonspecific binding” in each case.

The values are drawn from article PMC11350598 (JACS Au, 2024).
